Compounds with a hit are over-represented: about 3.3% of the library has one in this group of screens.
LEDGF integ inh – blocks HIV-1 LEDGF/p75-dependent DNA integration | TR-FRET IN-LEDGF/p75 DNA integration, Eu/Cy5 | inhibition, % at 3.7 µM | 370,000 tested, 0.64% active;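 active = inhibition above the screen-wide mean plus 3 SD, cut at about 13% in these data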;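 note: signal is the Cy5 over europium emission ratio at 671 and 618 nm; 0% = plate median of compound wells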
MBD2 inh – MBD2-methylated oligo binding inhibition | Q9UBB5 | TR-FRET, MBD2 binding to methylated oligonucleotide | inhibition, % at 4.4 µM | 370,000 tested, 0.31% active; in the data active = inhibition above about 13%
SIAE primary – human SIAE inhibition, primary screen; AID 1053197; inhibition, % at 9.66 µM; SIAE FP-Rh probe binding, fluorescence polarization; 370,000 tested, 0.69% active;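 active = inhibition above a cutoff: mean of compounds within the control limits plus 3 SD of those, cut at about 17% in these data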;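 note: 0% = plate median of compound wells and 100% = probe without SIAE protein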
TDP2 absorb – blocks human TDP2 phosphodiesterase activity; inhibition, % at 12.8 µM; O95551; 370,000 tested, 0.34% active; recombinant TDP2, T5PNP hydrolysis, p-nitrophenol absorbance 415 nm;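 active = inhibition above the mean of all tested compounds plus 3 SD, set per campaign, cut at about 25% in these data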;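 note: 0% = DMSO with enzyme and 100% = buffer with substrate but no TDP2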
Target sequence (O95551 whole entry, looked up): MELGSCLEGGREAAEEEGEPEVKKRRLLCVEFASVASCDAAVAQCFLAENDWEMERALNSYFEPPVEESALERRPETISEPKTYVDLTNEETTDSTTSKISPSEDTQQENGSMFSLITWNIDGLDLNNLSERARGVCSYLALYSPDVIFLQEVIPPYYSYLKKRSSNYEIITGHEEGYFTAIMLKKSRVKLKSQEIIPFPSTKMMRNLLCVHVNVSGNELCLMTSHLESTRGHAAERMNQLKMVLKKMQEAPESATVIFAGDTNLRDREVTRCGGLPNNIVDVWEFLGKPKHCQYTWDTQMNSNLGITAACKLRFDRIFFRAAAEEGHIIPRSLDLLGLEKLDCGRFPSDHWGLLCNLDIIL
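Assay system: Recombinant human TDP2 | Quantity: 120 nM TDP2 per well | Incubation: 2 h at 37 °C | Signal: Epi absorbance | Evaluation: Percent inhibition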
PRMT1 FP inh – blocks human protein arginine methyltransferase 1 | Q99873 | recombinant PRMT1, activity-based probe fluorescence polarization | inhibition, % at 2.79 µM | 370,000 tested, 1.3% active | AID 652257;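 active = inhibition above about 21% made by adding two undisclosed values, limit read from the data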
UHRF1 binding – blocks human UHRF1 binding to methylated DNA. Q96T88. UHRF1 binding to methylated oligo, TR-FRET. inhibition, % at 4.4 µM. 370,000 tested, 0.75% active. AID 687016; in the data active = inhibition above about 21%;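 note: UHRF1 SRA domain binding a hemimethylated CpG hairpin DNA probe; 0% = median of test compound wells and 100% = reference inhibitor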
IN multimer act – activates HIV-1 integrase multimerization in LEDGF counter-screen. shares compounds with LEDGF integ inh. TR-FRET HIV-1 integrase multimerization, biochemical. activation, % at 7.7 µM. 2,000 tested, 17% active; in the data active = activation above about 8.9%
TR-FRET interf – TR-FRET optical interference, LEDGF/p75 integration counter-screen; AID 1053135; 2,000 tested, under 10 active; inhibition, % at 7.7 µM; shares compounds with LEDGF integ inh; TR-FRET optical interference counterscreen, HIV-1 IN multimerization;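 active = inhibition above the mean over all tested compounds plus 3 SD, which no compound reached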;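 note: 0% = integrase with antibodies and DMSO and 100% = antibodies without integrase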
IN-LEDGF confirm – confirmation of HIV-1 LEDGF/p75-dependent integration inhibitors | shares compounds with LEDGF integ inh | TR-FRET LEDGF/p75-dependent HIV-1 integration, biochemical | inhibition, % at 3.7 µM | 2,000 tested, 36% active | AID 1053136; in the data active = inhibition above about 14%
Starred values were filed as active, the others as inactive; x = not tested or not shown.

SMILES	LEDGF integ inh	MBD2 inh	SIAE primary	TDP2 absorb	PRMT1 FP inh	UHRF1 binding	IN multimer act	TR-FRET interf	IN-LEDGF confirm
COc1ccc(C[N+]2=C(N)N[C@@]3(C=C(C)Cn4c(=O)n(-c5ccccc5)c(=O)n43)C2)c(OC)c1	3	-4	11	2	-3	-2	x	x	x
CC(C)(C)OC(=O)N1CCC(N[C@@H](Cc2c[nH]c3ccccc23)C(=O)NCCc2c[nH]c3ccccc23)(C(=O)NC2CCCCC2)CC1	-2	-3	9	13	-3	1	x	x	x
COc1ccccc1N1C(=O)CC(Nc2ccc(N3CCOCC3)cc2)C1=O (stereo not drawn)	15*	0	14	11	22*	1	1	-3	-3
Cc1c2ccccc2nc2c(F)c(NCCO)c(F)c(F)c12	14*	-10	16	13	27*	-16	5	-19	3
Cc1ccc(CS/C(Nc2ccccc2C)=C(\C#N)C(=O)NCc2ccco2)c(C)c1	2	6	-2	-16	1	20	x	x	x
CC(C)C[C@@H]1COc2cccc(N3CCSCC3)c2S(=O)(=O)N1C	-2	3	0	0	-2	1	x	x	x
COc1cccc(C=Nc2ccc(N3CCOCC3)cc2)c1O	18*	1	9	24	0	1	2	-8	-3
Cc1c(Cl)c(C(F)(F)F)nn1CC(=O)NCc1ccco1	-2	-1	-5	5	2	-2	x	x	x
Oc1ccc(C=Nc2ccccc2-c2nc3ccccc3[nH]2)c(O)c1	3	-4	10	0	0	-4	x	x	x
O=C1c2ccccc2C(=O)c2c1cccc2N1CCCC1	30*	-4	0	13	14	12	3	-11	2
CCc1ccc(CCNC(=O)OC2CCC23CCC(c2ccccc2)CC3)cc1 (stereo not drawn)	-4	-5	-5	10	2	-3	x	x	x
CC(=O)Nc1ccc(C(=O)OCC(=O)N2CCCC2=O)cc1	1	5	-2	-7	-5	7	x	x	x
O=C(CCN1CCCCC1)NNC(=O)C12CC3CC(CC(C3)C1)C2	89*	-3	-2	4	-3	-2	1	-3	6
COc1cccc(=O)c2c(C)n(-c3ccc(C(=O)O)cc3)c(C)c12	17*	3	-2	19	8	16	4	-14	23*
CCOc1ccc(NC(=O)CN(C)c2ccc(S(=O)(=O)N3CCOCC3)cn2)cc1OCC	15*	-3	13	4	0	41*	1	-4	-2
O=C1CCCc2ccccc2N1Cc1ccc(F)cc1	-6	6	-1	-7	2	2	x	x	x
CC1(C)CCc2c([nH]c3ccccc3c2=O)O1	-3	-3	-3	3	-1	-1	x	x	x
O=C(/C=C\c1ccco1)Oc1cccc2cccnc12	4	0	6	-5	-1	1	x	x	x
CCOc1ccc2c(c1)C(C)=CC(C)(C)N2C(=O)Nc1ccccc1F	22*	-14	4	34*	20	-2	4	-21	1
Cc1n[nH]c(C)c1S(=O)(=O)NCCc1ccccc1F	0	2	3	-1	-2	-4	x	x	x
O=C(N1CCCCCC1)N1CCN(C(=O)N2CCOCC2)CC1	31*	5	-2	6	2	5	0	1	0
CCCCNC(=O)NCC1CCN(Cc2ccc(OC)cc2)CC1	1	-3	-1	-3	-3	2	x	x	x
CC(C)C[C@@H]1NC(=O)[C@@H]2CSCCS(=O)(=O)N2C1=O	1	1	4	4	-2	-4	x	x	x
c1cc(CNc2ccc(N3CCOCC3)cc2)ccn1	16*	1	6	22	5	-5	6	-23	-9
O=C(c1coc(=O)c(Br)c1)N1CCCc2ccccc21	19*	6	-12	1	15	14	-1	4	17*
SMILES	LEDGF integ inh	MBD2 inh	SIAE primary	TDP2 absorb	PRMT1 FP inh	UHRF1 binding	IN multimer act	TR-FRET interf	IN-LEDGF confirm
CC(Nc1cc(N2CCN(S(C)(=O)=O)CC2)ccc1[N+](=O)[O-])c1ccccc1 (stereo not drawn)	4	-3	-1	2	2	-4	x	x	x
CN(C)C(=O)c1cn(N(C)c2ncc(C(F)(F)F)cc2Cl)c(=O)c2ccccc12	1	-2	4	3	0	1	x	x	x
CCn1c(SCC(=O)Nc2cc(C)on2)nnc1-c1ccc(S(=O)(=O)N2CCN(C)CC2)cc1	18*	-2	10	13	-3	0	0	2	-1
C[C@H]1[C@H](NC(=O)c2ccc(Cl)c(C(F)(F)F)c2)CC[C@@]23CCCN2C(=O)CCC[C@@H]13	0	-1	0	-9	0	-2	x	x	x
CCNc1ccc(Br)cc(C(=O)/C=C/c2ccc3c(c2)OCO3)c1=O	23*	3	12	1	38*	6	1	-6	41*
CCC[C@H]1[C@@H](OC(=O)NCc2cccnc2)CC[C@@]23CCCN2C(=O)CCC[C@@H]13	0	0	7	4	2	-1	x	x	x
COC(=O)c1cc(-c2ccc(Oc3ccccc3)cc2)c(=O)n2c1CCC2	3	-1	5	1	1	0	x	x	x
Cc1ccc(C2CC(=O)N3CN(c4ccc(Br)cc4)CSC3=C2C#N)o1 (stereo not drawn)	43*	7	5	0	82*	41*	9	-43	40*
CNC(=O)c1ccc(CN(C)CC(=O)Nc2ccccc2C(=O)NC2CC2)cc1	75*	-1	-1	5	2	2	-1	4	-2
COC(=O)[C@]12C[C@H](CC(=O)N3CCC(c4ccccc4)CC3)C(=O)N(Cc3cccc4ccccc34)C1=C[C@H](C(C)(C)C)O[C@@H]2C	-3	-2	0	7	-5	2	x	x	x
CC/C(Cc1ccccc1)=N\NC(=O)c1cc([N+](=O)[O-])cc([N+](=O)[O-])c1	0	6	-3	3	2	1	x	x	x
CC(C)c1ccc(/C=C/C(=O)NCCCc2ccccc2)cc1	76*	-2	0	-16	-3	-4	3	-15	-1
COc1cc(OC)c2c(c1O)OC(c1ccccc1)CC2=O (stereo not drawn)	28*	6	4	-1	-6	-1	35*	-126	32*
Oc1cc(NCCc2cccnc2)cc2cccnc12	18*	-10	3	15	12	-12	2	-11	21*
